Source: PubChem BioAssay
MRP-1 activ – activates MRP-1. H69AR cells + doxorubicin, viability rescue, CellTiter-Glo. viability increase, % at 10 µM. 140,000 compounds, 0.61% hits. AID 799;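 active = viability gain under doxorubicin at or above a set limit, the compound median plus 3 SD, cut at about 4.7% in these data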;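 also: MRP-1 overexpressing cells given doxorubicin 25 µM after compound pretreatment; 18-22 h compound pretreatment then 72 h with doxorubicin before readout; 0% = doxorubicin-only wells and 100% = vehicle-treated cells without doxorubicin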
SDO1 yeast rescue – restores growth of sdo1-depleted yeast; S. cerevisiae sdo1-depleted JHY4D growth rescue, OD600 30 h; stronger effect = higher value; pdr5 snq2 efflux-pump mutant strain; 140,000 compounds, 0.21% hits; z-score at 10 µM;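 active = z-score above 3 at both the 24 hr and the 30 hr optical density reads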;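 also: z-score against mean and SD of all compound wells on the same plate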
MRP reversal – reverses drug resistance mediated by MRP. H69AR cells + 2 uM doxorubicin, CellTiter-Glo, 72 h. differential viability (reversal), % at 10 µM. 85,000 compounds, 0.04% hits. AID 602;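 active = viability drop by adding the cancer drug above about 55%, with treated viability meeting a 40% cutoff, limit read from the data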;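 also: viability without doxorubicin minus viability with 2 µM doxorubicin for each compound; larger differential means the compound sensitizes cells more to doxorubicin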
Yeast growth inh – chemicals that inhibit yeast BB579 growth in restrictive medium (lifespan-shortening candidates). S. cerevisiae BB579 growth, OD615, 48 h. inhibition, % at 10 µM. 140,000 compounds, 0.51% hits;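 active = inhibition above a set limit, 3 SD over the mean compound inhibition, cut at about 44% in these data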
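controls = amphotericin B 10 µg/mL, positive | assay system = DeaD yeast strain BB579 | schedule = 48 h compound exposure at 30 °C after 4 h preincubation | detection = OD615 turbidity measurement | medium = restrictive CSMM-D medium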
Yeast lifespan up – extends the lifespan of yeast; S. cerevisiae growth with nicotinamide, OD615; deaD strain in restrictive glucose medium; inhibition of the nicotinamide effect, % at 10 µM; 130,000 compounds, 0.68% hits; AID 775;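 active = inhibition above a set limit, placed 3 SD over the median of all compounds, cut at about 26% in these data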;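 also: 0% = nicotinamide-treated wells and 100% = cells grown without nicotinamide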
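assay system = DeaD-strain S. cerevisiae | measured by = absorbance at 615 nm | probe or stimulus = nicotinamide 1.5 mM | buffer or medium = CSMM-D glucose medium, restrictive | times = 48 h at 30 °C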
Phagocyt inh – macrophage phagocytosis inhibition | 110,000 compounds, 0.07% hits | AID 1029 | J774A.1 macrophage IgG-bead phagocytosis, imaging | inhibition, % at 5 µM;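 active = inhibition above the mean of the plate negative controls plus 5 SD, cut at about 13% in these data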;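 also: phagocytic index as fraction of beads internalized from green versus red external bead signal; plate controls were DMSO negative control for no effect and cytochalasin-D positive control for full effect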
* marks the source's active call; other numbers are inactive results; . = no result shown; [ ] = another dose, or the depositor's remark. Sampled rows, rich in hits. Any-hit rate of the full collection: about 2.1%.

SMILES | MRP-1 activ | SDO1 yeast rescue | MRP reversal | Yeast growth inh | Yeast lifespan up | Phagocyt inh
O=C(NC(=S)NCC1CCCO1)c1ccc(Cl)cc1 (configuration not stated) | -3 | -0.32 | . | -4 | -9 | -5
Cc1ccc(-c2cc(=O)[nH]c3ccccc23)cc1 | . | . | 23 | . | . | .
COc1ccc(OCC(=O)Nc2cccc3cccnc23)cc1 | -3 | -0.14 | 9 | -62 | -11 | 0
COc1ccc(N(CC(=O)NC2CCCCC2)C(=O)CCCC(=O)Nc2ccccn2)c(OC)c1 | -2 | 1.4 | 10 | -40 | -5 | -1
CCn1c(SCC(=O)NNC(=O)Cc2ccccc2)nnc1-c1ccccc1 | 1 | -0.4 | . | -33 | -2 | .
CCOC(=O)c1sc(-c2ccccc2)cc1NC(=O)Nc1ccccc1 | 6.0* | -0.29 | . | -9 | -4 | -2
CC(C)(C)NC(NC(=O)Cc1ccccc1)C(Cl)(Cl)Cl (configuration not stated) | 5.3* | 0.37 | . | -13 | -12 | .
Cc1nn(C)cc1/C=C1\SC(=S)NC1=O | -3 | 1.2 | . | -48 | -15 | 0
COc1ccc(C(=O)CC(c2ccccc2)C2C(=O)CCCC2=O)cc1 (configuration not stated) | -1 | 0.04 | 11 | -41 | -7 | -1
C=CCOC(=O)C(C#N)c1nc2ccccc2nc1N1CCN(c2ccccc2OCC)CC1 (configuration not stated) | 5.2* | -0.76 | 5 | -25 | 12 | -7
Cc1nn(C(C)(C)C)c(OC(=O)c2ccc(Br)o2)c1Sc1ccccc1 | -1 | -0.47 | 2 | -27 | 33* | .
CC1=NN(C(N)=S)C(=O)C1N=Nc1ccccc1C (configuration not stated) | -2 | -1.5 | 91* | -13 | -1 | .
CCN1CCN(C(=O)CS(=O)(=O)Cc2nc(-c3ccc(C)cc3)oc2C)CC1 | -2 | 0.44 | 16 | -10 | -9 | 1
COc1cccc(-c2nn(-c3ccccc3)cc2C(=O)NCC(=O)O)c1 | 2 | -0.17 | 5 | -6 | -6 | 0
Cc1sc(N2C(=O)C3C4C=CC(C4)C3C2=O)c(C#N)c1C (configuration not stated) | -1 | -1.4 | . | -1 | 7 | 5
COc1cc2cc(/C=C/C(=O)c3ccco3)c(Cl)nc2cc1OC | -6 | 1.6 | 5 | -36 | 2 | 0
CC(C)(C)c1ccc(OCC(=O)NNC(=S)NC(=O)c2ccccc2[N+](=O)[O-])c(Br)c1 | -4 | 0.47 | . | -38 | 31* | -2
O=c1c2ccccc2nc2sc3ccccc3n12 | -3 | -2.7 | . | 85* | -3 | .
CC1CC(C)(C)NC(=S)N1CC(=O)NCc1ccc(Cl)cc1 (configuration not stated) | -3 | 2.1 | . | 2 | -3 | -14
COc1ccccc1NC(C#N)c1ccccc1OCc1ccccc1 (configuration not stated) | -4 | -0.75 | . | -29 | 30* | -1
Cc1cc(NC(c2ccc(Cl)cc2)c2ccc3cccnc3c2O)no1 (configuration not stated) | -5 | -1.2 | -10 | 95* | -33 | 0
COc1ccc(NC(=O)CN2CCCCC2)cc1 | -1 | 0.66 | -5 | 4 | -16 | .
CCOc1ccc(NC(=O)N2CCC(n3c(=O)[nH]c4ccccc43)CC2)cc1 | 5.6* | 3.3 | -16 | 11 | -12 | 0
CN1CCN(C2=Cc3ccccc3Sc3cc(F)c(F)cc32)CC1 | -7 | -2.5 | 0 | 1 | . | .
CCC(=C(c1ccc(OC)cc1)c1ccc(OC)cc1)c1cn(CC(O)CN2CCN(C)CC2)c2ccccc12 (configuration not stated) | -3 | -3 | 0 | 95* | -18 | -1
SMILES | MRP-1 activ | SDO1 yeast rescue | MRP reversal | Yeast growth inh | Yeast lifespan up | Phagocyt inh
O=C(NCc1ccccc1)c1ccc(C2SCC(=O)N2Cc2ccccc2)cc1 (configuration not stated) | -1 | -0.19 | -14 | -26 | . | .
O=S(=O)(CCSc1ccccn1)c1nc2ccccc2s1 | -2 | -2.2 | -1 | 0 | 60* | 1
CCc1nnc(NC(=O)c2ccc3c(c2)C(=O)N(C(C)(C)C)C3=O)s1 | 0 | -0.92 | -34 | -22 | -1 | 2
COC1=C(N)C(=O)c2nc(-c3nc(C(=O)O)c(C)c(-c4ccc(OC)c(OC)c4O)c3N)ccc2C1=O | -2 | -2.5 | . | 97* | -7 | .
COc1ccccc1-c1cc(N)n(S(=O)(=O)c2ccc(F)c(C)c2)n1 | -3 | -0.33 | -2 | 5 | 1 | .
COc1cc2nc(C3CCC3)n(NC(=O)C3CCC3)c(=O)c2cc1OC | -1 | 1.1 | -7 | -10 | -8 | 2
N#Cc1nc(-c2cccc3ccccc23)oc1N1CCCCC1 | 0 | 0.87 | -2 | 6 | -2 | -2
COc1ccc(/C=C2\CN(Cc3ccccc3)C/C(=C\c3ccc(OC)cc3OC)C2=O)c(OC)c1 | -5 | -0.92 | . | -45 | -28 | -4
CCCCc1ccc(NC(=O)c2c(C)noc2C)cc1 | 8.7* | -0.83 | 22 | 7 | -10 | -1
COc1cccc(C(=O)COc2ccc3c(C)c(Cc4ccccc4)c(=O)oc3c2)c1 | -1 | 0.99 | . | -48 | 10 | -1
c1ccc2c(c1)nnn1c3ccccc3nc21 | 0 | -1 | 0 | 65* | -15 | 0
CCOC(=O)c1nnc(-c2ccccc2)nc1Oc1ccccc1Cl | 5.2* | -0.71 | . | -57 | 5 | -1
CC(=O)c1cccc(N2C(=NC(=O)C(C)C)SC3CS(=O)(=O)CC32)c1 (configuration not stated) | -1 | -0.22 | . | -44 | -7 | 0
NC(=O)C1CCCN(C(=O)Nc2cccc3ccccc23)C1 (configuration not stated) | 0 | 1 | 11 | -34 | -13 | -4
COc1ccc(CN(CCN2CCOCC2)C(=O)c2c(F)cccc2F)cc1OC | -2 | 0.71 | 0 | -25 | -11 | 1
CCN(CC)c1ccc(C2C(C(C)=O)C(=O)CC(C)(O)C2C(C)=O)cc1 (configuration not stated) | . | . | 15 | . | . | .
CCOC(=O)C1=C(C)Nc2sc(C(=O)c3ccc(OC)cc3)c(N)c2C1c1ccc(C(=O)OC)cc1 (configuration not stated) | 7.3* | -0.81 | . | -20 | 7 | -2
CCOC(=O)N1CCN(C(=O)CSc2nnc(COc3ccc(Cl)cc3)o2)CC1 | 5.8* | -0.11 | 2 | 4 | -14 | 0
CC(=O)c1ccc(NC(=O)CCCN2C(=O)/C(=C/C(C)=C/c3ccccc3)SC2=S)cc1 | 6.1* | -0.28 | . | -25 | 2 | -5
CCOC(=O)c1ccccc1NC(=O)CSc1cccc[n+]1[O-] | -2 | 0.94 | -7 | -1 | -22 | .
CNC(=O)COC(=O)c1cc(F)c(F)cc1Cl | 0 | 0.81 | 7 | -29 | -3 | -2
CCOC(=O)C1=C(N)OC2=C(C(=O)CC(C)(C)C2)C1c1ccoc1 (configuration not stated) | -3 | 0.41 | 0 | -39 | -7 | -1
O=C(Nc1nc(-c2ccccn2)cs1)C1COc2ccccc2O1 (configuration not stated) | 0 | -3.4 | -3 | 93* | -6 | .
CSC[C@@H]1NC(=S)N(c2ccc(C)cc2)C1=O | -3 | -0.86 | . | 9 | 31* | -3
COc1ccc(NC(=O)CC2C(=O)N(c3ccc(Cl)cc3)C(=S)N2NC(=O)c2cccc(F)c2)cc1 (configuration not stated) | 5.1* | 1.7 | . | -34 | 3 | .
C=CCn1c(=O)c(C(=O)NCCc2ccccc2)c(O)c2ccccc21 | 2 | -0.18 | -27 | -79 | 29* | -1
OC(CN1CCN(c2ccccn2)CC1)Cn1c2ccc(Cl)cc2c2cc(Cl)ccc21 (configuration not stated) | -7 | -1.9 | 1 | 99* | -27 | .
